In data set [1] the target is T1, Cannabinoid receptor 1 (Homo sapiens, UniProt P21554). Briefly: Displacement of [3H]-CP55940 from human CB1 receptor. The procedure, abridged: (§1)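 Radioligand displacement used [3H]-CP55940 as tracer in heterologous competition binding. Unlabeled reference ligands defined nonspecific binding. Ki was calculated by Cheng–Prusoff.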
Data set [2] addresses T1, Cannabinoid receptor 1. Put plainly: Agonist activity at human CB1R expressed in CHO cells by Ca2+ flux assay. Format: functional, cell-based. In a few lines:
(§2)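 CHO cells stably co-expressing human CB1 or CB2 with Gαq16 were seeded at 40000/well and grown 24 h at 37 °C. They were loaded 1 h at 37 °C with Fluo-4 AM (2 μM final) in HBSS/20 mM HEPES/1% BSA/probenecid. Agonist was added after ~17 s baseline, and fluorescence (ex 488/em 525) was read each 1 s for 60 s. Runs were done 3–6 times; mean ± SEM.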

The nature of data set [3]: Metabolic stability in Sprague-Dawley rat liver S9 fraction assessed as compound remaining at 10 uM measured at 1 hr by LC/MS analysis. Type of data set: ADME, subcellular. Conditions: s9, 1 h. The procedure, abridged: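 Compound (10 μM final, from 1 mM ethanol stock) was incubated at 37 °C in male Sprague–Dawley rat liver S9 (1 mg protein/mL). The mix held an NADPH-regenerating system (1 mM NADP, 5 mM glucose 6-phosphate, 1 U/mL G6PDH) in 50 mM KPO4 pH 7.4 with 3 mM MgCl2, preincubated 5 min. Samples at 0–120 min were methanol-extracted and analysed by LC/MS.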

Data set [4] in a line: Metabolic stability in Sprague-Dawley rat plasma assessed as compound remaining at 10 uM measured at 1 hr by LC/MS analysis. Format: ADME, cell-free. The procedure, abridged: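 Compound (10 μM final, from 1 mM ethanol stock) was incubated in male Sprague–Dawley rat plasma at 37 °C. Aliquots taken at 0, 30 and 60 min were extracted with 3 volumes methanol and centrifuged. Supernatants were analysed by LC/MS.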

A short description of data set [5]: Toxicity in naive Sprague-Dawley rat assessed as motor incoordination at 0.1 to 10 mg/kg administered through oral gavage after 2 to 48 hrs by rotarod test. Format: organism-based. The settings on record: in vivo. The procedure, abridged:
(§3)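 Rats were trained 72 h earlier (3 sessions, 24 h apart) to stay ≥180 s on an accelerating rotarod (4–40 rev over 5 min). Time on rod was recorded to a 3 min cutoff, 1 h pre-dose and 2, 6, 24 and 48 h after ip or oral gavage dosing. Values are peak effect minus vehicle; n = 6–8; blinded.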

The test system of data set [6] is Rattus norvegicus. Put plainly: Analgesic activity in naive Sprague-Dawley rat assessed as increase in tail flick latency at 0.3 mg/kg, ip up to 48 hrs by tail-flick assay. Format: functional, organism-based. In a few lines: (§4)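 Naïve male Sprague–Dawley rats were dosed ip (DMSO/Cremophor EL/saline) or by gavage (DMSO in 20% condensed milk). Radiant heat was aimed 3 cm from the tail tip and latency timed by photocell. Baseline was set to ~5–7 s with a 25 s cutoff. Testing ran 1 h pre-dose and up to 48 h after. Peak effect was taken minus vehicle; n = 6–8; blinded.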

Data set [7] deals with Rattus norvegicus. Briefly: Analgesic activity in naive Sprague-Dawley rat assessed as tail flick latency at 0.1 to 10 mg/kg administered through oral gavage up to 48 hrs by tail-flick assay. Format: functional, organism-based. The procedure, abridged: as §4
Data set [8] can be described thus: Toxicity in naive Sprague-Dawley rat assessed as immobility at 0.1 to 10 mg/kg administered through oral gavage after 2 to 48 hrs by catalepsy ring test. Format: organism-based. Conditions: in vivo. The procedure, abridged: (§5)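 In the ring immobility test, forepaws were placed on a 12 cm horizontal ring with hindpaws just touching the bench. Time to move off was recorded, 100 s cutoff. Testing was pre-dose and 2, 6, 24 and 48 h after ip or oral gavage dosing. Values are peak effect minus vehicle; n = 6–8; blinded.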

The target of data set [9] is T2, Cannabinoid receptor 2 (Homo sapiens, UniProt P34972). Put plainly: Agonist activity at human CB2R expressed in CHO cells by Ca2+ flux assay. Format: functional, cell-based. The procedure, abridged:
as §2

Data set [10] can be described thus: Toxicity in naive Sprague-Dawley rat assessed as hypothermia at 0.1 to 10 mg/kg administered through oral gavage after 2 to 48 hrs by core temperature test. Format: organism-based. The settings on record: in vivo. The procedure, abridged: (§6)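 Naïve rats were acclimated to a restrainer (two 5-min sessions 20 min apart). Core temperature was taken before and 2, 6, 24 and 48 h after ip (DMSO/Cremophor EL/saline) or oral gavage (DMSO in 20% condensed milk) dosing. Dose-response points are mean peak effect minus vehicle; n = 6–8 rats; blinded.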

Data set [11] deals with Rattus norvegicus. Briefly: Analgesic activity in naive Sprague-Dawley rat assessed as tail flick latency at 0.01 mg/kg, ip up to 48 hrs by tail-flick assay. Type of data set: functional, organism-based. In a few lines: as §4
Data set [12] is described as follows: Toxicity in naive Sprague-Dawley rat assessed as motor incoordination at 0.01 mg/kg, ip after 2 to 48 hrs by rotarod test. Conditions: in vivo. Type of data set: organism-based. In a few lines: as §3
Data set [13] in a line: Toxicity in naive Sprague-Dawley rat assessed as hypothermia at 0.01 mg/kg, ip after 2 to 48 hrs by core temperature test. Conditions: in vivo. Type of data set: organism-based. The procedure, abridged:
as §6

The nature of data set [14]: Toxicity in naive Sprague-Dawley rat assessed as immobility at 0.01 mg/kg, ip by after 2 to 48 hrs by catalepsy ring test. Format: organism-based. Conditions: in vivo. The procedure, abridged:
as §5

Data set [15] deals with Cannabinoid receptor 1 (Rattus norvegicus, UniProt P20272). Put plainly: Displacement of [3H]-CP55940 from rat CB1 receptor.
Data set [16] deals with T2, Cannabinoid receptor 2. Briefly: Displacement of [3H]-CP55940 from human CB2 receptor. In a few lines:
as §1

For data set [17], the system named is Rattus norvegicus. Put plainly: Antiallodynic activity in SNE-induced mechanical allodynia naive Sprague-Dawley rat model assessed as reversible […] in hindpaw ipsilateral withdrawal threshold at 0.3 mg/kg, ip preincubated for 3 hrs followed by SNE addition. Type of data set: functional, organism-based. In a few lines:
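Male Sprague–Dawley rats received unilateral sciatic nerve entrapment. Testing began 8 days post-surgery at 3-day intervals, dosed ip in DMSO/Cremophor EL/saline. Hindpaw withdrawal threshold (g) was read with a digital von Frey meter, 4 readings per paw at 30 s spacing, averaged. Reads were taken 1 h before and 3, 6, 24 and 48 h after dosing; n = 8; blinded; one-way RM ANOVA.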

Data set [18] can be described thus: Efflux ratio of permeability in MDCK cells expressing mdr1 at 10 uM by mass spectroscopic analysis. Format: ADME, cell-based, Canis lupus familiaris. The settings on record: dog. The procedure, abridged: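 MDCK-mdr1 monolayers were grown 4 days on Transwell filters in DMEM/F12 with 10% FBS. Compound (10 μM) was added apically in HBSS with 25 mM D-glucose, HEPES pH 7.4, and incubated 1 h at 37 °C. Apical and basal samples were quantified by LC-MS/MS (MRM). Values are the average of 2–3 measurements.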

The source made the active and inactive calls.

T2 sequence (P34972 whole entry): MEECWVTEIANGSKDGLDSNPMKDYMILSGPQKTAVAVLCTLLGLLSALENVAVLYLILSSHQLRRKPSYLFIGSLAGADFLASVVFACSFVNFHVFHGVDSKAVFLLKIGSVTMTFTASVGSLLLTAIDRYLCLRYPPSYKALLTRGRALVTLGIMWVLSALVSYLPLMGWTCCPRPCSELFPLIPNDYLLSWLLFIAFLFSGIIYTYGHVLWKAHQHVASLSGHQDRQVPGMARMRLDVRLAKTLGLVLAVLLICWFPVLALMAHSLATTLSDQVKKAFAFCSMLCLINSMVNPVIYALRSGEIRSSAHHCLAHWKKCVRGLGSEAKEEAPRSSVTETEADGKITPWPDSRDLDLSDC
T1 sequence (P21554 whole entry): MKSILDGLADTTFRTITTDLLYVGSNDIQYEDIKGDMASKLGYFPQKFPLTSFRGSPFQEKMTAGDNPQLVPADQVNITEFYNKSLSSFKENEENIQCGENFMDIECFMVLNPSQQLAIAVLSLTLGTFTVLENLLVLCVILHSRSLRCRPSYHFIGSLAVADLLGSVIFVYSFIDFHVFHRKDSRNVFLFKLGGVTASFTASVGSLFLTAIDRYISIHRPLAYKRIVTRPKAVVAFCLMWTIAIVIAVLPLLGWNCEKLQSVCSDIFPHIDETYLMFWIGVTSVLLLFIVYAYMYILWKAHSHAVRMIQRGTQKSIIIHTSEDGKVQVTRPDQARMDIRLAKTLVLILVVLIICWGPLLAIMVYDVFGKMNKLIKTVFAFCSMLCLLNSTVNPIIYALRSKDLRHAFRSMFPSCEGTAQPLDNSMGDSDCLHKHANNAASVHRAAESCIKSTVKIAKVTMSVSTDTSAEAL
Cannabinoid receptor 1 (Rattus norvegicus, UniProt P20272), sequence (P20272 whole entry): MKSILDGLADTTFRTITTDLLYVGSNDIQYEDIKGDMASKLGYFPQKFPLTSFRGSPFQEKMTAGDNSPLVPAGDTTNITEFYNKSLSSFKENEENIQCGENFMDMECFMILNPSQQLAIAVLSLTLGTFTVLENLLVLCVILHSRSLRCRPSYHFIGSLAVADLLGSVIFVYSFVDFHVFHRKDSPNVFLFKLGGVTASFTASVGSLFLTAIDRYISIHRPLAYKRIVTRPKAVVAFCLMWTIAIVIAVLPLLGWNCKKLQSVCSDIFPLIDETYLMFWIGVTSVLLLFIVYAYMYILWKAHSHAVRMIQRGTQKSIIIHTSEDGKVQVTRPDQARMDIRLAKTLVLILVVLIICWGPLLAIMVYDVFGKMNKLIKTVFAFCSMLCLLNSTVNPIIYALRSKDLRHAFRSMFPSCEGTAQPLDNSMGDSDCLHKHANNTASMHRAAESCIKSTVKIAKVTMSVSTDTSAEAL

Consider `CCCCCn1cc(C(=O)c2ccc(C(=O)O)c3ccccc23)c2ccccc21`, for which the inhibition constant (Ki) in data set [1] was > 10000 nM.

As for `CCCCCn1cc(C(=O)c2cccc3ccccc23)c2cccc(F)c21`, in data set [2], the response was half-maximal at 104 nM (EC50). Besides, the maximal effect (Emax) in data set [2] came out at 79%. Besides, the Stability is 50% in data set [3] and 97% in data set [4].

`C[N+]1(CCn2cc(C(=O)c3cccc4ccccc34)c3ccccc32)CCOCC1`: the Ki in [1] is > 10000 nM.

Regarding `C1=C(CCN2CCOCC2)c2ccccc2/C1=C/c1ccco1`, the inhibitory constant (Ki) in data set [1] is > 10000 nM.

As to `CCCCCCC1=C/C(=C\c2ccccc2)c2ccccc21`, in data set [1], the Ki was 4410 nM.

Consider `CCc1ccc(/C=C2\C=C(CCN3CCOCC3)c3ccccc32)c2ccccc12`, for which the EC50 in data set [2] amounted to 141 nM; in data set [9] it was 163 nM. In addition, the Emax in data set [2] is 121%; in data set [9], 59%. The Activity entry in data set [5], in [8] and in data set [10] was “Non-Toxic” each time. The outcome in data set [6] and in data set [7] was Active.

Regarding `CCCCCCC1=C/C(=C\c2cccc3ccccc23)c2ccccc21`, the Ki in data set [1] amounted to 436 nM.

Take `O=C(O)CCCCn1cc(C(=O)c2cccc3ccccc23)c2ccccc21`: the inhibition constant (Ki) in data set [1] is > 10000 nM.

Take `CCCCCCC(C)(C)c1cc(O)c2c(c1)OC(C)(C)[C@@H]1CC=C(CO)C[C@@H]21`: the outcome in data set [11], in data set [6] and in data set [7] was Active. For the same compound, the Activity result in data set [12], in data set [13] and in data set [14] was “Toxic” in each case.

Regarding `COc1ccc(C(=O)c2c(C)n(CC[N+]3(C)CCOCC3)c3ccccc23)cc1`, the Ki in [1] is > 10000 nM.

With `CCCCCn1cc(C(=O)c2cccc3ccccc23)c2ccc(F)cc21`, the Stability amounted to 30% in data set [3] and 80% in [4].

On to `COc1ccc(C(=O)c2c(C)n(CCN3CCOCC3)c3ccccc23)cc1` [PRAVADOLINE], for which the Ki in [15] worked out at 2510 nM.

`CCCCCn1cc(C(=O)c2cccc3ccccc23)c2cc(F)ccc21`: the values for the Stability in [3] and in data set [4] were 13% and 99%, respectively.

For `CCCCCn1cc(C(=O)c2cccc3ccccc23)c2c(F)cccc21`, the Stability in [3] is 5%; in [4] it was 69%.

Consider `COc1ccc(/C=C2\C=C(CCN3CCOCC3)c3ccccc32)c2ccccc12`, for which the results for the EC50 in data set [2] and in data set [9] were 196 nM and 194 nM, respectively. Further, the maximal effect (Emax) in data set [2] was 114%; in data set [9], 52%. Further, the Activity entry in data set [5], in [8] and in data set [10] was “Non-Toxic” throughout. The Stability in [3] is 43%; in data set [4] it was 100%. The outcome in data set [6], in data set [7] and in data set [17] was Active. The compound also gave a Ki in data set [16] of 4.07 nM.

Consider `C1=C(CCN2CCOCC2)c2ccccc2/C1=C/c1cccc2ccccc12`, for which the EC50 in data set [2] is 257 nM; in data set [9], 138 nM. For the same compound, the Emax in data set [2] was 103%; in data set [9], 27%. Further, the Stability was 22.5% in [3] and 98.5% in data set [4]. Moreover, the result in [17] was Active. Further, the Ratio in data set [18] is 0.001.

Take `O=C(O)CCCn1cc(C(=O)c2cccc3ccccc23)c2ccccc21`: the Ki in data set [1] was > 10000 nM.

In data set [9], `C1=C(CCN2CCOCC2)c2ccccc2/C1=C/c1ccc2c3c(cccc13)CC2` gave an EC50 of 594 nM and a maximum response (Emax) of 20%. Besides, the Ratio in data set [18] is given as 0.0014.
